This note sets out measurements from ChEMBL document CHEMBL1125113, “(S)-5-fluoro-8-hydroxy-2-(dipropylamino)tetralin: a putative 5-HT1A-receptor antagonist” (J Med Chem, 1990).

The target in test [1] is T1, Aromatic-L-amino-acid decarboxylase (Homo sapiens) (UniProt P20711).
T1 sequence (whole entry): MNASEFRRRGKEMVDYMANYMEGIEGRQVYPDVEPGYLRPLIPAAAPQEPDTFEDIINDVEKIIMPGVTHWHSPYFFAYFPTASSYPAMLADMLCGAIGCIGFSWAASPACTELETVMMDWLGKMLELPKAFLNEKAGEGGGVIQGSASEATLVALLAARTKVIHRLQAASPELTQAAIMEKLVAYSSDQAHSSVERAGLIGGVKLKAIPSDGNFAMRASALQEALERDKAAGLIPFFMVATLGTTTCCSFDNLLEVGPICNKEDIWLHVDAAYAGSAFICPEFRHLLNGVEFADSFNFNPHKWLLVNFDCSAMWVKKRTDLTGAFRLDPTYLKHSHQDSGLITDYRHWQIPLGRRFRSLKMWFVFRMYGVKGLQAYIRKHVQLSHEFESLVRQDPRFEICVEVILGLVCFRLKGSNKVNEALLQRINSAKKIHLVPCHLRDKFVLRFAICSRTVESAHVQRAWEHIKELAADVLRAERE
As to the kind of experiment: The effect on the accumulation of DOPA in rat brain(limbic), by subcutaneous administration at a dose of 10(umol/kg). In kind it is functional, organism-based. The settings on record: target entry is the homologue from another species. Summed up: (§1)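 Nonpretreated rats received the test drug sc 60 min before death. The decarboxylase inhibitor NSD 1015 (287 µmol/kg sc) was given 30 min before death. Brain 5-HTP and DOPA in limbic and striatal regions were measured by HPLC with electrochemical detection. Values are means ± SEM, with n = 9 controls and 5–7 per experimental group.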

For test [2], the target named is T1, Aromatic-L-amino-acid decarboxylase (Homo sapiens). As to the kind of experiment: The effect on the accumulation of DOPA in rat brain(striatum), by subcutaneous administration at a dose of 10(umol/kg). In kind it is functional, organism-based. The settings on record: target entry is the homologue from another species. The gist of the method: as §1
For test [3], the target named is T2, 5-hydroxytryptamine receptor 1A (Rattus norvegicus, UniProt P19327).
T2 sequence (P19327 whole entry): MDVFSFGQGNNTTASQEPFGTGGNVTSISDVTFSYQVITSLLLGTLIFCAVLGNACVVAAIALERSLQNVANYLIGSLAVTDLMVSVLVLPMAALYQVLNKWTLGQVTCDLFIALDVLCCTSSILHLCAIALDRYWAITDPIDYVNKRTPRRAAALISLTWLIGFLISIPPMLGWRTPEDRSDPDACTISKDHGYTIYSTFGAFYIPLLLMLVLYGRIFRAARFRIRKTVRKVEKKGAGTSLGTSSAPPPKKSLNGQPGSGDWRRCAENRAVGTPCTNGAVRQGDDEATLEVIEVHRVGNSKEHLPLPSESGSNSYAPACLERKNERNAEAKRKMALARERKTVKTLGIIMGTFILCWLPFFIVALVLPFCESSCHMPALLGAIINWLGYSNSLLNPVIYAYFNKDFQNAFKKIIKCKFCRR
As to the kind of experiment: Binding affinity towards 5-hydroxytryptamine 1A receptor sites in cortical membranes using [3H]8-OH-DPAT as radioligand. In kind it is cell membranes.

Test [4] deals with Rattus norvegicus. In words: The effect on the accumulation of 5-HTP in rat brain(striatum), by subcutaneous administration at a dose of 10(umol/kg). In kind it is functional. Summed up:
as §1

The subject of test [5] is Rattus norvegicus. As to the kind of experiment: The effect on the accumulation of 5-HTP in rat brain(limbic), by subcutaneous administration at a dose of 10(umol/kg). In kind it is functional. Summed up:
as §1

The subject of test [6] is Rattus norvegicus. As to the kind of experiment: The effect on the accumulation of 5-HTP in rat brain(striatum), by subcutaneous administration at a dose of 32(umol/kg). In kind it is functional. The gist of the method:
as §1

Test [7] relates to Rattus norvegicus. In words: The effect on the accumulation of 5-HTP in rat brain(striatum), by subcutaneous administration at a dose of 0.32(umol/kg). In kind it is functional. Summed up:
as §1

Test [8] addresses T1, Aromatic-L-amino-acid decarboxylase (Homo sapiens). In words: The effect on the accumulation of DOPA in rat brain(striatum), by subcutaneous administration at a dose of 0.32(umol/kg). The note with it: target entry is the homologue from another species. In kind it is functional, organism-based. Summed up:
as §1

For test [9] the target is unchanged. In words: The effect on the accumulation of DOPA in rat brain(limbic), by subcutaneous administration at a dose of 0.32(umol/kg). In kind it is functional, organism-based. The note with it: target entry is the homologue from another species. Summed up:
as §1

The test system of test [10] is Rattus norvegicus. As to the kind of experiment: The effect on the accumulation of 5-HTP in rat brain(limbic), by subcutaneous administration at a dose of 0.32(umol/kg). In kind it is functional. Summed up: as §1

What is called Ki is a dissociation constant, usually derived from enzyme kinetics or from competition with a known ligand.

As for `CCCN(CCC)[C@@H]1CCc2c(F)ccc(O)c2C1`, the Potencymean in test [1] is 398 ng/g; in test [2], 1190 ng/g; in the test with Rattus norvegicus [4], <59.7 ng/g; in the test with Rattus norvegicus [5] it was <86.5 ng/g. Further, the affinity in [3], expressed as Ki, was 6.1 nM.
`CCCN(CCC)[C@H]1CCc2c(F)ccc(O)c2C1`: the Potencymean was 324 ng/g in test [1], 91.4 ng/g in the test on Rattus norvegicus [6], < 682 ng/g in test [2] and 152 ng/g in the test on Rattus norvegicus [5]. Besides, in test [3], affinity was put at a Ki of 52 nM.
For `CCCN(CCC)[C@@H]1CCc2cccc(O)c2C1`, the Potencymean in the test with Rattus norvegicus [7] is <53.3 ng/g; in test [8], 909 ng/g; in [9] it was 371 ng/g; with Rattus norvegicus [10], <103 ng/g.
